According to ChEMBL document CHEMBL1142866, “Synthesis and preliminary evaluation of 18F- or 11C-labeled bicyclic nucleoside analogues as potential probes for imaging varicella-zoster virus thymidine kinase gene expression using positron emission tomography” (J Med Chem, 2007):

Assays:
[1] = Drug uptake in human 293T cells transduced with VZV-tk gene after 1 hr; assay type: ADME, cell-based; conditions: hek-293t
Outline: (§1)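 Lentivirally transduced 293T cells (VZV-tk or LacZ control) plated in triplicate at 200 000 cells/well. After 24 h, 0.25 mL fresh medium with 5 µCi of the 18F tracer (3 h) or 30 µCi of the 11C tracer (1 h) added; 37 °C, 5% CO2. Cells washed thrice with ice-cold PBS, lysed, gamma-counted. Uptake given as % total radioactivity per mg protein (Bio-Rad assay); n = 3, unpaired two-sided t-test.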

Liver [2] = experiment: Biodistribution in liver of NMRI mouse assessed as standard uptake value after 60 mins; assay type: ADME, organism-based; conditions: in vivo, 1 h
Liver [3] = experiment: Biodistribution in liver of NMRI mouse after 60 mins; assay type: ADME, organism-based; conditions: in vivo, 1 h
Outline: (§2)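 Male NMRI mice (30-40 g) under ketamine/xylazine i.p. anesthesia received 0.1 mL of HPLC-purified 18F tracer (0.1 mCi/mL) or 11C tracer (1 mCi/mL) in water for injection via tail vein. Killed by decapitation at 2 or 60 min (n = 3 per time). Blood, organs and carcass weighed and gamma-counted. %ID = organ cpm/total cpm recovered. Blood mass taken as 7% of body mass. Mean ± SD.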

Kidney [4] = experiment: Biodistribution in kidney of NMRI mouse after 2 mins; assay type: ADME, organism-based; conditions: in vivo; outline: as §2
Intestine [5] = experiment: Biodistribution in intestine of NMRI mouse after 2 mins; assay type: ADME, organism-based; conditions: in vivo; outline: as §2
Blood [6] = experiment: Biodistribution in blood of NMRI mouse after 2 mins; assay type: ADME, organism-based; conditions: in vivo; outline: as §2
Blood [7] = experiment: Biodistribution in blood of NMRI mouse after 60 mins; assay type: ADME, organism-based; conditions: in vivo, 1 h; outline: as §2
Heart [8] = experiment: Biodistribution in heart of NMRI mouse assessed as standard uptake value after 2 mins; assay type: ADME, organism-based; conditions: in vivo
Heart [9] = experiment: Biodistribution in heart of NMRI mouse after 2 mins; assay type: ADME, organism-based; conditions: in vivo; outline: as §2
[10] = Biodistribution in spleen/pancreas of NMRI mouse assessed as standard uptake value after 60 mins; assay type: ADME, organism-based; conditions: in vivo, 1 h
Kidney [11] = experiment: Biodistribution in kidney of NMRI mouse assessed as standard uptake value after 60 mins; assay type: ADME, organism-based; conditions: in vivo, 1 h
[12] = Biodistribution in urine of NMRI mouse after 2 mins; assay type: ADME, organism-based; conditions: in vivo; outline: as §2
Brain [13] = experiment: Biodistribution in brain of NMRI mouse assessed as standard uptake value after 2 mins; assay type: ADME, organism-based; conditions: in vivo
[14] = Metabolic stability in mouse urine after 60 mins; assay type: ADME, tissue-based; conditions: read-out: Stability
Outline: (§3)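 Normal mice given 0.35-0.4 mCi of 11C tracer i.v. and decapitated at 2 or 30 min (plasma; one mouse per time) or 30/60 min (urine). EDTA plasma separated by centrifugation; urine used untreated. Samples spiked with authentic compound and run on Oasis HLB in series with C18, eluted with 0.05 M ammonium acetate/acetonitrile 70:30 at 1 mL/min. 1-mL fractions gamma-counted; intact tracer taken as % recovered radioactivity.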

Lung [15] = experiment: Biodistribution in lung of NMRI mouse assessed as standard uptake value after 2 mins; assay type: ADME, organism-based; conditions: in vivo
Liver [16] = experiment: Biodistribution in liver of NMRI mouse after 2 mins; assay type: ADME, organism-based; conditions: in vivo; outline: as §2
[17] = Biodistribution in spleen/pancreas of NMRI mouse after 60 mins; assay type: ADME, organism-based; conditions: in vivo, 1 h; outline: as §2
Blood [18] = experiment: Biodistribution in blood of NMRI mouse assessed as standard uptake value after 60 mins; assay type: ADME, organism-based; conditions: in vivo, 1 h
[19] = Biodistribution in spleen/pancreas of NMRI mouse after 2 mins; assay type: ADME, organism-based; conditions: in vivo; outline: as §2
[20] = Biodistribution in carcass of NMRI mouse after 2 mins; assay type: ADME, organism-based; conditions: in vivo; outline: as §2
Plasma [21] = experiment: Metabolic stability in mouse plasma assessed as radioactivity after 2 mins; assay type: ADME, cell-free; outline: as §3
Lung [22] = experiment: Biodistribution in lung of NMRI mouse after 60 mins; assay type: ADME, organism-based; conditions: in vivo, 1 h; outline: as §2
Liver [23] = experiment: Biodistribution in liver of NMRI mouse assessed as standard uptake value after 2 mins; assay type: ADME, organism-based; conditions: in vivo
Brain [24] = experiment: Biodistribution in brain of NMRI mouse assessed as standard uptake value after 60 mins; assay type: ADME, organism-based; conditions: in vivo, 1 h
Heart [25] = experiment: Biodistribution in heart of NMRI mouse assessed as standard uptake value after 60 mins; assay type: ADME, organism-based; conditions: in vivo, 1 h
Blood [26] = experiment: Biodistribution in blood of NMRI mouse assessed as standard uptake value after 2 mins; assay type: ADME, organism-based; conditions: in vivo
Lung [27] = experiment: Biodistribution in lung of NMRI mouse after 2 mins; assay type: ADME, organism-based; conditions: in vivo; outline: as §2
Kidney [28] = experiment: Biodistribution in kidney of NMRI mouse after 60 mins; assay type: ADME, organism-based; conditions: in vivo, 1 h; outline: as §2
[29] = Ratio of drug uptake in LV-VZVTK-1-P transduced cells to LV-LacZ-I-P transduced 293T cells after 1 hr; assay type: ADME, cell-based; conditions: human
Outline: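 Lentivirally transduced 293T cells (VZV-tk or LacZ control), plated in triplicate at 200 000 cells/well. After 24 h, given fresh medium with 30 µCi HPLC-purified 11C-labelled tracer per well, then 1 h at 37 °C in 5% CO2. Washed thrice in ice-cold PBS, lysed, gamma-counted, normalized to Bio-Rad protein (% total radioactivity/mg protein). VZV-tk/LacZ ratio, n = 3, unpaired Student t-test.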

Heart [30] = experiment: Biodistribution in heart of NMRI mouse after 60 mins; assay type: ADME, organism-based; conditions: in vivo, 1 h; outline: as §2
[31] = Partition coefficient, log P at pH 7.4; assay type: physicochemical; conditions: octanol/water
Outline: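 HPLC-purified radiotracer partitioned between 1-octanol and 0.025 M phosphate buffer pH 7.4. Vortexed 2 min at room temperature, centrifuged 5 min, aliquots of both phases gamma-counted. P = octanol cpm/buffer cpm after density and mass correction; n = 6.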

Brain [32] = experiment: Biodistribution in brain of NMRI mouse after 2 mins; assay type: ADME, organism-based; conditions: in vivo; outline: as §2
Lung [33] = experiment: Biodistribution in lung of NMRI mouse assessed as standard uptake value after 60 mins; assay type: ADME, organism-based; conditions: in vivo, 1 h
Kidney [34] = experiment: Biodistribution in kidney of NMRI mouse assessed as standard uptake value after 2 mins; assay type: ADME, organism-based; conditions: in vivo
[35] = Drug uptake in human 293T cells transduced with LacZ gene after 1 hr; assay type: ADME, cell-based; conditions: hek-293t; outline: as §1
[36] = Metabolic stability in mouse urine after 30 mins; assay type: ADME, tissue-based; conditions: read-out: Stability; outline: as §3
Brain [37] = experiment: Biodistribution in brain of NMRI mouse after 60 mins; assay type: ADME, organism-based; conditions: in vivo, 1 h; outline: as §2
[38] = Biodistribution in carcass of NMRI mouse after 60 mins; assay type: ADME, organism-based; conditions: in vivo, 1 h; outline: as §2
Plasma [39] = experiment: Metabolic stability in mouse plasma assessed as radioactivity after 30 mins; assay type: ADME, cell-free; conditions: 0.5 h; outline: as §3
[40] = Biodistribution in spleen/pancreas of NMRI mouse assessed as standard uptake value after 2 mins; assay type: ADME, organism-based; conditions: in vivo
[41] = Biodistribution in urine of NMRI mouse after 60 mins; assay type: ADME, organism-based; conditions: in vivo, 1 h; outline: as §2
Intestine [42] = experiment: Biodistribution in intestine of NMRI mouse after 60 mins; assay type: ADME, organism-based; conditions: in vivo, 1 h; outline: as §2
[43] = Drug uptake in human 293T cells transduced with LacZ gene after 3 hrs; assay type: ADME, cell-based; conditions: hek-293t; outline: as §1
[44] = Ratio of drug uptake in LV-VZVTK-1-P transduced cells to LV-LacZ-I-P transduced 293T cells after 3 hrs; assay type: ADME, cell-based; conditions: human
Outline: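 Lentivirally transduced human embryonic kidney 293T cells (VZV-tk vs LacZ control), plated in triplicate at 200 000 cells/well. After 24 h, fresh medium with HPLC-purified [18F] tracer (5 µCi/well), 3 h at 37 °C, 5% CO2. Cells washed three times with ice-cold PBS and lysed. Lysate counted in a gamma counter. Uptake given as % total radioactivity per mg protein (Bio-Rad assay). Ratio is VZV-tk/LacZ; n=3, unpaired Student t-test.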

[45] = Drug uptake in human 293T cells transduced with VZV-tk gene after 3 hrs; assay type: ADME, cell-based; conditions: hek-293t; outline: as §1

A Drug uptake [1] of 12.8%, a Drug uptake (Liver [2]) of 0.7 and a Drug uptake (Liver [3]) of 3.7 %ID were found for `[11CH3]Oc1cccc(-c2cc3cn([C@H]4C[C@H](O)[C@@H](CO)O4)c(=O)nc3o2)c1` in this work. It also gave a Drug uptake (Kidney [4]) of 21.7 %ID, a Drug uptake (Intestine [5]) of 25.6 %ID and a Drug uptake (Blood [6]) of 5.4 %ID. The Drug uptake (Blood [7]) was 0.2 %ID, the Drug uptake (Heart [8]) was 1 and the Drug uptake (Heart [9]) was 0.5 %ID. The Drug uptake [10] was 0.1, the Drug uptake (Kidney [11]) was 0.2 and the Drug uptake [12] was 0.2 %ID. It also gave a Drug uptake (Brain [13]) of 0.1, a remaining at 1 h [14] of 90% and a Drug uptake (Lung [15]) of 1. It also gave a Drug uptake (Liver [16]) of 21.3 %ID, a Drug uptake [17] of 0.1 %ID and a Drug uptake (Blood [18]) of 0. The Drug uptake [19] was 2.4 %ID, the Drug uptake [20] was 25.3 %ID and the Stability (Plasma [21]) was 98%. For the same compound, the Drug uptake (Lung [22]) was 0 %ID, the Drug uptake (Liver [23]) was 3.7 and the Drug uptake (Brain [24]) was 0. The Drug uptake (Heart [25]) was 0, the Drug uptake (Blood [26]) was 0.8 and the Drug uptake (Lung [27]) was 0.7 %ID. The Drug uptake (Kidney [28]) was 0.3 %ID, the Ratio [29] was 53 and the Drug uptake (Heart [30]) was 0 %ID. The logD [31] was 1.27, the Drug uptake (Brain [32]) was 0 %ID and the Drug uptake (Lung [33]) was 0. For the same compound, the Drug uptake (Kidney [34]) was 12.4, the Drug uptake [35] was 0.24% and the remaining at 0.5 h [36] was 90%. For the same compound, the Drug uptake (Brain [37]) was 0 %ID, the Drug uptake [38] was 3.5 %ID and the Stability (Plasma [39]) was 80%. The Drug uptake [40] was 2.7, the Drug uptake [41] was 28.2 %ID and the Drug uptake (Intestine [42]) was 63.7 %ID.
A Drug uptake (Liver [2]) of 0.7, a Drug uptake (Liver [3]) of 4.4 %ID and a Drug uptake (Kidney [4]) of 15.5 %ID were found for `O=c1nc2oc(-c3cccc(OCC[18F])c3)cc2cn1[C@H]1C[C@H](O)[C@@H](CO)O1` in this work. For the same compound, the Drug uptake (Intestine [5]) was 20.7 %ID, the Drug uptake (Blood [6]) was 6.2 %ID and the Drug uptake (Blood [7]) was 0.4 %ID. The Drug uptake (Heart [8]) was 0.6, the Drug uptake (Heart [9]) was 0.3 %ID and the Drug uptake [10] was 0.1. It also gave a Drug uptake (Kidney [11]) of 0.7, a Drug uptake [12] of 5.7 %ID and a Drug uptake (Brain [13]) of 0.1. It also gave a Drug uptake (Lung [15]) of 1.1, a Drug uptake (Liver [16]) of 24.4 %ID and a Drug uptake [17] of 0.1 %ID. The Drug uptake (Blood [18]) was 0.1, the Drug uptake [19] was 1.3 %ID and the Drug uptake [43] was 0.6%. It also gave a Drug uptake [20] of 27.2 %ID, a Drug uptake (Lung [22]) of 0.1 %ID and a Drug uptake (Liver [23]) of 3.9. It also gave a Drug uptake (Brain [24]) of 0, a Drug uptake (Heart [25]) of 0 and a Drug uptake (Blood [26]) of 0.9. The Drug uptake (Lung [27]) was 0.9 %ID, the uptake ratio at 3 h [44] was 4.5 and the Drug uptake (Kidney [28]) was 1.2 %ID. For the same compound, the Drug uptake (Heart [30]) was 0 %ID, the logD [31] was 1.24 and the Drug uptake (Brain [32]) was 0 %ID. For the same compound, the Drug uptake (Lung [33]) was 0, the Drug uptake (Kidney [34]) was 9 and the Drug uptake [45] was 2.29%. For the same compound, the Drug uptake (Brain [37]) was 0 %ID, the Drug uptake [38] was 3.8 %ID and the Drug uptake [40] was 1.4. The Drug uptake [41] was 29.5 %ID and the Drug uptake (Intestine [42]) was 60.5 %ID.
